Measured values gathered from unrelated publications.
CDK4 with cyclin D1: Cyclin-dependent kinase 4, with cyclin D1 (CDK4, Homo sapiens, UniProt P11802)
CDK4 with cyclin D3: Cyclin-dependent kinase 4, with cyclin D3 (CDK4, Homo sapiens, UniProt P11802)
CDK4: Cyclin-dependent kinase 4 (CDK4, Homo sapiens, UniProt P11802)

`O=C(NC[C@@H]1[C@H]2CN(C(=O)OCc3cc(C(F)(F)F)cc(C(F)(F)F)c3)C[C@@H]12)c1ccc2[nH]nnc2c1` has a remaining binding of 100% (CDK4 with cyclin D1; cell-free assay, competition with immobilised ligand; 1 µM).
`O=C1Nc2ccc(Cl)cc2C1=Cc1cc(Cl)c(O)c(Cl)c1` has a remaining signal of 94.8% (CDK4 with cyclin D3; cell-free assay; 0.5 µM).
The activity vs control of `Cc1ccc(C(=O)NCc2ccsc2)cc1C#Cc1cn(C(C)C)c2ncnc(N)c12` is reported as 92% (CDK4 with cyclin D3; enzyme activity, inhibitor; 1 µM).
For `Oc1cccc(-c2nc(N3CCOCC3)c3oc4ncccc4c3n2)c1`, the remaining signal was 92.5% (CDK4 with cyclin D3; cell-free assay; 0.5 µM).
The remaining binding of `CSc1cccnc1N1CCN(Cc2nc3ccccc3[nH]2)CC1` is reported as 82% (CDK4 with cyclin D3; cell-free assay, competition with immobilised ligand; 1 µM).
The remaining signal of `Nc1ncnc2occ(-c3ccc(NC(=O)Nc4cc(C(F)(F)F)ccc4F)cc3)c12` is reported as 29% (CDK4; cell-free assay, inhibitor; 20 µM).
The remaining binding of `N[C@H]1CCN(c2nccc(-c3cnn4ncccc34)n2)C1` is reported as 100% (CDK4 with cyclin D1; binding; 1 µM).
With `O=C(c1ccc(Br)cc1)[C@H]1Cc2c(cc([N+](=O)[O-])cc2[N+](=O)[O-])[C@H](O)[C@]12C(=O)Nc1ccccc12` the inhibition was 18.6% (CDK4; cell-free assay, inhibitor, TR-FRET; 1 µM).
`CC1CCCN1c1nccc(-c2cnn3ncccc23)n1` (stereo not shown) gave a remaining binding of 100% (CDK4 with cyclin D1; binding; 1 µM).
The remaining signal of `O=C1NC(=O)c2cc(Nc3ccc(F)cc3)c(Nc3ccc(F)cc3)cc21` is reported as 101% (CDK4 with cyclin D1; cell-free assay; 0.5 µM).
The remaining binding of `O=C(O)[C@@H]1[C@@H](Cn2nnc3ccccc3c2=O)CC[C@H]1C(=O)c1ccc(OCCC2CCOCC2)cc1` is reported as 83% (CDK4 with cyclin D3; cell-free assay, competition with immobilised ligand; 1 µM).
With `C[C@H]1CCN(c2nccc(-c3cnn4ncccc34)n2)C1` the remaining binding was 80% (CDK4 with cyclin D1; binding; 1 µM).
`Nc1nc(Nc2ccc(S(N)(=O)=O)cc2)sc1C(=O)c1ccccc1[N+](=O)[O-]` has an inhibition of 87% (CDK4; enzyme activity, inhibitor; 0.1 µM).
The remaining binding of `CNC(=O)Nc1ccc2c(c1)[C@@]1(CC2)OC(=O)N(CC(=O)N(Cc2ccc(F)cc2)[C@@H](C)C(F)(F)F)C1=O` is reported as 73% (CDK4; cell-free assay, competition with immobilised ligand; 1 µM).
`CC(C)(C)c1nc2c(s1)c1nc(N)ncc1c1ccc(NS(=O)(=O)c3c(F)cccc3F)c(F)c12` gave a remaining activity of 88% (CDK4 with cyclin D1; enzyme activity, inhibitor, radiometric; 1 µM).
The remaining binding of `F[C@@H]1CCN(c2nccc(-c3cnn4ncccc34)n2)C1` is reported as 100% (CDK4; binding; 1 µM).
The inhibition of `O=C(c1ccc(Cl)c(Cl)c1)[C@H]1Cc2c(cc([N+](=O)[O-])cc2[N+](=O)[O-])[C@@H](O)[C@@]12C(=O)Nc1ccccc12` is reported as 35.6% (CDK4; cell-free assay, inhibitor, TR-FRET; 1 µM).
For `O=C(Nc1cnn(-c2csc(C(=O)NC3COC3)c2)c1)Nc1c(F)cccc1Cl`, the remaining activity was 90.3% (CDK4 with cyclin D1; enzyme activity, inhibitor; 5 µM).
With `COc1cc2c(cc1OC)-c1[nH]nc(Nc3cccc(F)c3)c1C2` the remaining signal was 95.4% (CDK4 with cyclin D3; cell-free assay; 0.5 µM).
With `COc1ccc(C(=O)[C@H]2Cc3c(cc([N+](=O)[O-])cc3[N+](=O)[O-])[C@H](O)[C@]23C(=O)Nc2ccccc23)cc1` the inhibition was 18.4% (CDK4; cell-free assay, inhibitor, TR-FRET; 1 µM).
With `O=C(Nc1cnn(-c2csc(C(=O)NC3COC3)c2)c1)Nc1ccccc1Cl` the remaining activity was 98.2% (CDK4 with cyclin D3; enzyme activity, inhibitor; 5 µM).
For `O=C(c1ccc(F)cc1)[C@H]1Cc2c(cc([N+](=O)[O-])cc2[N+](=O)[O-])[C@H](O)[C@]12C(=O)Nc1ccccc12`, the inhibition was 23.2% (CDK4; cell-free assay, inhibitor, TR-FRET; 1 µM).
`CN(C)c1nccc(-c2cnc3ncccn23)n1` gave a remaining binding of 51% (CDK4 with cyclin D1; binding; 1 µM).
`CS(=O)(=O)c1cc(C2(NC(=O)c3cncc4c3cnn4-c3ccc(F)cc3)CC2)ccn1` gave a remaining binding of 100% (CDK4 with cyclin D3; cell-free assay, competition with immobilised ligand; 1 µM).
`COc1ccc(OC)c2c(=S)c3ccccc3[nH]c12` has a remaining signal of 93.5% (CDK4 with cyclin D1; cell-free assay; 0.5 µM).
With `Cc1cc(NC(=O)c2cccc3cc(-c4cccc5[nH]nc(N)c45)ccc23)ccc1F` the activity vs control was 89% (CDK4 with cyclin D3; enzyme activity, inhibitor; 0.1 µM).
`Cc1ccc(NC(=O)c2ccc(C)c(C(F)(F)F)c2)cc1C#Cc1nn(C2CCC(O)CC2)c2ncnc(N)c12` (stereo not shown) gave a remaining signal of 86% (CDK4 with cyclin D3; cell-free assay; 10 µM).
`N#CCCc1ccc2c(c1)-c1[nH]c3ccc([N+](=O)[O-])cc3c1CC(=O)N2` has a remaining signal of 11.8% (CDK4 with cyclin D1; cell-free assay; 0.5 µM).
With `CN(CCCC(F)(F)F)c1nccc(-c2cnn3ncccc23)n1` the remaining binding was 100% (CDK4 with cyclin D3; binding; 1 µM).
The remaining signal of `CCN(CC)CCNC(=O)c1c(C)[nH]c(/C=C2\C(=O)Nc3ccc(F)cc32)c1C` is reported as 81% (CDK4 with cyclin D1; cell-free assay; 0.5 µM).
For `CO[C@@H](C)c1c(Nc2ccc([C@@H](N(C)C(=O)C3CCS(=O)(=O)CC3)C(F)(F)F)cc2)cnc2cc(Cl)nn12`, the remaining binding was 100% (CDK4 with cyclin D1; cell-free assay, competition with immobilised ligand; 1 µM).
For `CC(C)(O)[C@H]1CC[C@H](Nc2ccc3ncc(-c4cccc(C(F)(F)F)c4)n3n2)CC1`, the remaining activity was 106% (CDK4 with cyclin D3; enzyme activity, inhibitor; 1 µM).
`Cc1sc(C(=O)NC2COC2)cc1-n1cc(NC(=O)Nc2c(F)cccc2Cl)cn1` has a remaining activity of 78% (CDK4 with cyclin D1; enzyme activity, inhibitor; 10 µM).
For `O=C(NCc1ncc(C(F)(F)F)cc1Cl)c1ccc2c(c1)C1(CCS(=O)(=O)CC1)[C@H](C1CC1)N2S(=O)(=O)c1ccc(F)cc1`, the remaining binding was 88% (CDK4 with cyclin D3; cell-free assay, competition with immobilised ligand; 1 µM).
The remaining signal of `CS(=O)(=O)CCNCc1ccc(-c2ccc3ncnc(Nc4ccc(OCc5cccc(F)c5)c(Cl)c4)c3c2)o1` is reported as 104% (CDK4 with cyclin D3; cell-free assay; 0.5 µM).
The inhibition of `O=C(c1ccccc1)[C@H]1Cc2c(cc([N+](=O)[O-])cc2[N+](=O)[O-])[C@@H](O)[C@@]12C(=O)Nc1ccccc12` is reported as 39.5% (CDK4; cell-free assay, inhibitor, TR-FRET; 1 µM).
For `CN(C)c1nccc(-c2cnn3ncccc23)n1`, the remaining binding was 92% (CDK4; binding; 1 µM).
`CN1CCN(c2cnc3c(C4CCN(C(=O)c5ccc(OC(F)(F)F)cc5N)CC4)ncnc3c2)CC1` gave a remaining binding of 100% (CDK4; cell-free assay, competition with immobilised ligand; 1 µM).
For `CN(c1nccc(-c2cnn3ncccc23)n1)C1CC1`, the remaining binding was 100% (CDK4 with cyclin D1; binding; 1 µM).
`O=C(c1ccccc1F)[C@H]1Cc2c(cc([N+](=O)[O-])cc2[N+](=O)[O-])[C@@H](O)[C@@]12C(=O)Nc1ccccc12` gave an inhibition of 38.9% (CDK4; cell-free assay, inhibitor, TR-FRET; 1 µM).
